SMILES strings stand for the structures. Changes are numbered by the printed parent chain.

Settings in all cases: stereoisomer not certain
The target of one assay is T1, OR2W1 (Homo sapiens) (UniProt Q9Y3N9).
T1 sequence (whole entry): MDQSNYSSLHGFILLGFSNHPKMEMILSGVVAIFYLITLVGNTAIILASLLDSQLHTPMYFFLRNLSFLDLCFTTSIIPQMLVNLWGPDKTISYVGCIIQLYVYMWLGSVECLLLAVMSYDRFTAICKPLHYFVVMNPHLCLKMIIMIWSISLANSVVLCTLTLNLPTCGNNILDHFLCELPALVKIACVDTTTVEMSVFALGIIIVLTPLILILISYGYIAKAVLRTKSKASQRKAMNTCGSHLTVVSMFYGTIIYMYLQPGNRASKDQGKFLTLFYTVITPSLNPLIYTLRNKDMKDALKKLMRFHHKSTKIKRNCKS
Put shortly:
(§1)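 Transient luciferase assays in mammalian cell lines were common, though methods varied by source. The values come from published papers and their supplementary material, with extra details from the original authors when needed. Responsive refers to a measured signal the original authors judged statistically different from baseline, and non-responsive (inactive) to the remainder.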

The subject of assay [1] is T2, OR2W1.
T2 sequence (whole entry): T1 sequence (whole entry) with D296N
Put shortly:
as §1

Assay [2] has as its system T3, OR2W1.
T3 sequence (whole entry): T1 sequence (whole entry) with M81V
Put shortly:
as §1
This is another data set of the same source.

The next assay has as its target T4, OR3A1 (Homo sapiens) (UniProt P47881).
T4 sequence (whole entry): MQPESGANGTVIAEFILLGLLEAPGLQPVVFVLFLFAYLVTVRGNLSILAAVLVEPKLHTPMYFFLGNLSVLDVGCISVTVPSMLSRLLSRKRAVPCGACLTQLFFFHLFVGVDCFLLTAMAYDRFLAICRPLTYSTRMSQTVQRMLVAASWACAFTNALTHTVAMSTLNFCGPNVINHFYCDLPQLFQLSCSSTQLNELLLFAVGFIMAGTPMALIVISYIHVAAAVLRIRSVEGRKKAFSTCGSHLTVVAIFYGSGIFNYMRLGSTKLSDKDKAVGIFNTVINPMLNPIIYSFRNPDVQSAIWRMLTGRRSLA
An outline of the steps: as §1

The test system of assay [3] is OR3A1. An outline of the steps: as §1
Target sequence in this assay (as listed by the source): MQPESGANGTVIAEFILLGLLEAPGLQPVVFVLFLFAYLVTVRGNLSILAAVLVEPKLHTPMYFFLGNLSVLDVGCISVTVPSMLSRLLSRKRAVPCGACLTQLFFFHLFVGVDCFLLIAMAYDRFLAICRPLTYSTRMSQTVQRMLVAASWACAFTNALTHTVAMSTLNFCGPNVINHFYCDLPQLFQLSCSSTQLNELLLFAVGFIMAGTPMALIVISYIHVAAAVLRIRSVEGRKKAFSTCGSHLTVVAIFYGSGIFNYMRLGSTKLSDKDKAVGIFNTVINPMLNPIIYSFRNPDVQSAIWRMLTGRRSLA
For assay [4], the system named is OR3A1. Put shortly:
as §1
Target sequence in this assay (as listed by the source): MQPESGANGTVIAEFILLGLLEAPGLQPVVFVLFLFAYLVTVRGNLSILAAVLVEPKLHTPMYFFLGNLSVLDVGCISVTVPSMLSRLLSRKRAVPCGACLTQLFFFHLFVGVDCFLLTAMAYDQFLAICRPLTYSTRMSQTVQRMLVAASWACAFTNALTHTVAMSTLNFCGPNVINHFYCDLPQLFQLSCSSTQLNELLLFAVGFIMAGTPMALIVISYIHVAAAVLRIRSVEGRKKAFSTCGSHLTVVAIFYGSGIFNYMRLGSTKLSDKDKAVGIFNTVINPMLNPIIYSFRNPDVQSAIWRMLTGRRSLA
This is another data set of the same source.

The test system of another assay is OR2T7. Put shortly: as §1
The next assay deals with OR2T8 (Homo sapiens) (UniProt A6NH00). An outline of the steps:
as §1

A further assay concerns the target OR2V1 (Homo sapiens) (UniProt Q8NHB1). Put shortly:
as §1

The next assay has as its target OR2V2 (Homo sapiens) (UniProt Q96R30). An outline of the steps: as §1
The next assay relates to OR2W1 G96V. Put shortly:
as §1

The next assay addresses T5, OR2W3 (Homo sapiens) (UniProt Q7Z3T1).
T5 sequence (whole entry): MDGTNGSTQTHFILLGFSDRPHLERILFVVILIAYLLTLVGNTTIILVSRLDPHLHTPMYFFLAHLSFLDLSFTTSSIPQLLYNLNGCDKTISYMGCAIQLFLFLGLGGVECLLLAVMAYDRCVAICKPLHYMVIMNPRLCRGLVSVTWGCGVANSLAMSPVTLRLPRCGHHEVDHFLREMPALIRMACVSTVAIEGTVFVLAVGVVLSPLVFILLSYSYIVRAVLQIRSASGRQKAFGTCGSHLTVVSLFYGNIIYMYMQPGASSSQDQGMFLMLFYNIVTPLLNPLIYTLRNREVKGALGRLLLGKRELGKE
An outline of the steps: as §1

A further assay addresses OR2W5P (Homo sapiens) (UniProt A6NFC9). Put shortly:
as §1

Another assay addresses OR2Y1 (Homo sapiens) (UniProt Q8NGV0). Put shortly: as §1
Another assay concerns OR2Y1. Put shortly:
as §1

The next assay deals with OR2Z1 (Homo sapiens) (UniProt Q8NG97). An outline of the steps:
as §1

Another assay addresses OR3A2 (Homo sapiens) (UniProt P47893). An outline of the steps:
as §1

For a further assay, the system named is OR3A2 R317K. An outline of the steps: as §1
The next assay addresses OR3A3 (Homo sapiens) (UniProt P47888). An outline of the steps: as §1
The subject of the next assay is OR3A3 T48I L132F. Put shortly: as §1
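Note: active if original authors judged signal statistically different from baseline.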

OR2V1 (Homo sapiens), sequence (Q8NHB1 whole entry): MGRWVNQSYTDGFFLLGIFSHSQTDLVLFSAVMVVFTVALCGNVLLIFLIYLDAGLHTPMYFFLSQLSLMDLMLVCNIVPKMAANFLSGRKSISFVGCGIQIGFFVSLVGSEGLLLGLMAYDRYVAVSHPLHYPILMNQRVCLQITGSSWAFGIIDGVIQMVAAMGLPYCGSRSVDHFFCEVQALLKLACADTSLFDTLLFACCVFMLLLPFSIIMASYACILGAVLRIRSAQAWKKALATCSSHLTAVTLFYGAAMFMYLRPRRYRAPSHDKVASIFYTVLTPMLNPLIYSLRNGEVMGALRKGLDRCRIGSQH
OR2Z1 (Homo sapiens), sequence (Q8NG97 whole entry): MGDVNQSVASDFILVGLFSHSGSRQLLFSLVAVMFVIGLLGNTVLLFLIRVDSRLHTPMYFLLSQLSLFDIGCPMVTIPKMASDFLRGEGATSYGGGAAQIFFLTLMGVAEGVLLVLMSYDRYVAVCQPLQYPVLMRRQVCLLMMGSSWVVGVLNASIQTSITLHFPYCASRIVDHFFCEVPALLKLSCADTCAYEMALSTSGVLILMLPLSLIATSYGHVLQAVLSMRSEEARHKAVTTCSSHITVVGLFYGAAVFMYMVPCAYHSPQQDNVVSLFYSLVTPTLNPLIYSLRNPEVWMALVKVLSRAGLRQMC
OR2Y1 (Homo sapiens), sequence (Q8NGV0 whole entry): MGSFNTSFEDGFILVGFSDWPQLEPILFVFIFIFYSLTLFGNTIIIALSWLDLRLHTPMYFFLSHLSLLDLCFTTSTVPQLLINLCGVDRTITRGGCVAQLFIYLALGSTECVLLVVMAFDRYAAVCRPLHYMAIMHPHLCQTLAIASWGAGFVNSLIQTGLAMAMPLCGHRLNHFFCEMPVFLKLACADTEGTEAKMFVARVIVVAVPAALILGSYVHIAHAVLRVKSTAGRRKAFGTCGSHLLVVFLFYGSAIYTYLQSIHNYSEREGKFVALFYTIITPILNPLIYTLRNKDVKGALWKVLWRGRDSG
OR3A3 (Homo sapiens), sequence (P47888 whole entry): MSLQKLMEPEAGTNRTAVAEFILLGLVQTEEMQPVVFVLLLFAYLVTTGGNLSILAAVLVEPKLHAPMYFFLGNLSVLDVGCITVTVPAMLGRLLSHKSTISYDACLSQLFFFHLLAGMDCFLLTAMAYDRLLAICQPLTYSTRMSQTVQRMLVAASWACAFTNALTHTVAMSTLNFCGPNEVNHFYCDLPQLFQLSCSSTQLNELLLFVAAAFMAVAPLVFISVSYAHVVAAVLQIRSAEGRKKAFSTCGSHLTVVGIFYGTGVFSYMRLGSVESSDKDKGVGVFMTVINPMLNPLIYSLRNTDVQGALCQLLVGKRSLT
OR2T8 (Homo sapiens), sequence (A6NH00 whole entry): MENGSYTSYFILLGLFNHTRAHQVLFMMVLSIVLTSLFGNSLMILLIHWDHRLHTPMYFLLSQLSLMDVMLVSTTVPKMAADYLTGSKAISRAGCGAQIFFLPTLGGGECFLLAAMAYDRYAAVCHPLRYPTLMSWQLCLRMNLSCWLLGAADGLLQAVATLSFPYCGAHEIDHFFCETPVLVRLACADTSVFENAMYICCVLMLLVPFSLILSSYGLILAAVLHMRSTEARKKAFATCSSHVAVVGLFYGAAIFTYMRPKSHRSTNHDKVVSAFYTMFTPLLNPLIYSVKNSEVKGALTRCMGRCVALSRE
OR3A2 (Homo sapiens), sequence (P47893 whole entry): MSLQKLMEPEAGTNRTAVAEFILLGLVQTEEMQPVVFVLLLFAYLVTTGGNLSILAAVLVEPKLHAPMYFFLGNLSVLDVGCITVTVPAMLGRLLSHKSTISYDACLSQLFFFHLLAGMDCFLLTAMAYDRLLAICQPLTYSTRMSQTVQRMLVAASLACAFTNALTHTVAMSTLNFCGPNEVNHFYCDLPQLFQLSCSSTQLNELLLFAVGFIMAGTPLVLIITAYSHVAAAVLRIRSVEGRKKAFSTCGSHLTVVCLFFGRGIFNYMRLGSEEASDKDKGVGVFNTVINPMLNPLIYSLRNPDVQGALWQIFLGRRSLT
OR2V2 (Homo sapiens), sequence (Q96R30 whole entry): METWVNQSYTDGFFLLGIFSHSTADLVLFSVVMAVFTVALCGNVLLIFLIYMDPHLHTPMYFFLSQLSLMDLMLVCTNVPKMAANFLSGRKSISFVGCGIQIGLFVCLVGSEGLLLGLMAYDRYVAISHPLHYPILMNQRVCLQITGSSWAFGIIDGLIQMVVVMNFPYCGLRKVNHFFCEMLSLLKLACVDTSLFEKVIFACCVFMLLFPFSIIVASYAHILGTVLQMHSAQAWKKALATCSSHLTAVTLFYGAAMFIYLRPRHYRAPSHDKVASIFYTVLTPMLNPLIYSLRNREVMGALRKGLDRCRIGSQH
OR2W5P (Homo sapiens), sequence (A6NFC9 whole entry): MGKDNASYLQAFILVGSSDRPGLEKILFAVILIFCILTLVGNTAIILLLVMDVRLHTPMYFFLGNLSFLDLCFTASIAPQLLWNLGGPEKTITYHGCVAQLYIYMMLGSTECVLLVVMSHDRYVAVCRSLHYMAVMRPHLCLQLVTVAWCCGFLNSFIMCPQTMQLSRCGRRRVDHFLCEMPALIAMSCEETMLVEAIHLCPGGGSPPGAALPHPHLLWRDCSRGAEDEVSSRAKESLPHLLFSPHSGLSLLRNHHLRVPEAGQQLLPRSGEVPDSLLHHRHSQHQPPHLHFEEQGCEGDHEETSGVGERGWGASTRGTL
OR2Y1, sequence (as listed by the source): as the sequence (Q8NGV0 whole entry) above, with V200L counted along it
OR2W1 G96V, sequence (as listed by the source, stated change not applied): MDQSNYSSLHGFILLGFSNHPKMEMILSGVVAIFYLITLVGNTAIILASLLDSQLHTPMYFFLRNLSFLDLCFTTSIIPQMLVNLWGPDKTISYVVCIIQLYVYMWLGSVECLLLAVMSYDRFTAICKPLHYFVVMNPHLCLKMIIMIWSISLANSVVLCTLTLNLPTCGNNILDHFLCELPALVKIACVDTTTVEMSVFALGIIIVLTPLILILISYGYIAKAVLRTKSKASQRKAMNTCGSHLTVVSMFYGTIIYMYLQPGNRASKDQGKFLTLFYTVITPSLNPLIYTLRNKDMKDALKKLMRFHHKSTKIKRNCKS
OR3A2 R317K, sequence (as listed by the source, stated change not applied): as the sequence (P47893 whole entry) above, with R317K counted along it
OR2T7, sequence (as listed by the source): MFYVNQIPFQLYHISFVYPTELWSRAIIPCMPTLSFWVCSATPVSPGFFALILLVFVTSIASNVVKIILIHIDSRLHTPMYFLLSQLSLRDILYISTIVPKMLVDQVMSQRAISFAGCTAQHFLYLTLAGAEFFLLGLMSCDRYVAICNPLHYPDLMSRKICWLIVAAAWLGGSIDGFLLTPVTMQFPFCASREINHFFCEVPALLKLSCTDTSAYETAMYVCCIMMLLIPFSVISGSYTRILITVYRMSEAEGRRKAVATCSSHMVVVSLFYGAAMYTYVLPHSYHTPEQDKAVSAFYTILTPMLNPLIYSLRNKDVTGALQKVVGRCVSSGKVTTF

As for `CSSC`, the “odorant receptor agonist call” value in the assay with OR2W1 (Homo sapiens) is “inactive”.

On to `CCOC(=O)Cc1ccccc1`, for which the “odorant receptor agonist call” value in the assay with OR2W1 (Homo sapiens), in the assay with OR2W1 [1] and in the assay with OR2W1 [2] was “active” in each case.

On to `C=CCc1ccc2c(c1)OCO2`, for which, in the assay with OR3A1 (Homo sapiens), the “odorant receptor agonist call” value is “inactive”.

On to `NCC(=O)c1ccccc1`, for which the “odorant receptor agonist call” value in the assay with OR2W1 (Homo sapiens) was “inactive”.

Regarding `CC(=O)C=Cc1ccc2c(c1)OCO2`, the “odorant receptor agonist call” value with OR3A1 (Homo sapiens) was “active”.

`O=c1cc(O)c2ccccc2o1`: the “odorant receptor agonist call” value with OR2W1 (Homo sapiens) was “inactive”.

On to `CC(C=O)Cc1ccc2c(c1)OCO2` (stereo not drawn), for which the “odorant receptor agonist call” value with OR3A1 (Homo sapiens) is “active”. The “odorant receptor agonist call” value in the assay with OR3A1 [3] and in the assay with OR3A1 [4] was “inactive” each time.

For the molecule `O=Cc1ccco1`, the “odorant receptor agonist call” value with OR2W1 (Homo sapiens) is “inactive”.

Consider `C=CCOC(=O)Cc1ccccc1`, for which the “odorant receptor agonist call” value in the assay on OR2T7, with OR2T8 (Homo sapiens), in the assay with OR2V1 (Homo sapiens), with OR2V2 (Homo sapiens), in the assay on OR2W1 G96V and with OR2W3 (Homo sapiens) was “inactive” throughout. Further, the “odorant receptor agonist call” value with OR2W5P (Homo sapiens), with OR2Y1 (Homo sapiens), with OR2Y1, with OR2Z1 (Homo sapiens), with OR3A1 (Homo sapiens) and in the assay with OR3A1 [4] was “inactive” throughout. Besides, the “odorant receptor agonist call” value with OR3A2 (Homo sapiens), with OR3A2 R317K, with OR3A3 (Homo sapiens) and in the assay on OR3A3 T48I L132F was “inactive” throughout. In addition, in the assay with OR2W1 (Homo sapiens), the “odorant receptor agonist call” value is “active”.

Regarding `Cc1ccccc1O`, the “odorant receptor agonist call” value with OR2W1 (Homo sapiens) was “inactive”.

On to `O=C(O)Cc1ccccc1`, for which the “odorant receptor agonist call” value in the assay with OR2W1 (Homo sapiens) was “inactive”.

Consider `C=CCSSCC=C`, for which, in the assay with OR2W1 (Homo sapiens), the “odorant receptor agonist call” value is “inactive”. For the same molecule, the “odorant receptor agonist call” value in the assay with OR2W1 [1] and in the assay with OR2W1 [2] was “active” throughout.

For `O=Cc1ccc2c(c1)OCO2`, the “odorant receptor agonist call” value in the assay with OR2W1 (Homo sapiens), in the assay with OR2W1 [1] and in the assay on OR2W1 [2] was “active” each time. Further, the “odorant receptor agonist call” value in the assay with OR3A1 (Homo sapiens) is “inactive”.

As for `SCc1ccccc1`, the “odorant receptor agonist call” value in the assay with OR2W1 (Homo sapiens), in the assay on OR2W1 [1] and with OR2W1 [2] was “active” in each case.

In the case of `COc1ccc(C=O)cc1`, the “odorant receptor agonist call” value with OR2W1 (Homo sapiens), with OR2W1 [1] and in the assay with OR2W1 [2] was “active” throughout. Also, the “odorant receptor agonist call” value with OR2W3 (Homo sapiens) is “inactive”.

Turning to `Cc1cccc(C)c1`, in the assay with OR2W3 (Homo sapiens), the “odorant receptor agonist call” value was “inactive”.

Regarding `Cc1c([N+](=O)[O-])c(C)c([N+](=O)[O-])c(C(C)(C)C)c1[N+](=O)[O-]`, the “odorant receptor agonist call” value with OR2T8 (Homo sapiens), with OR2V1 (Homo sapiens), in the assay with OR2V2 (Homo sapiens), in the assay with OR2W1 (Homo sapiens), with OR2W3 (Homo sapiens) and with OR2Y1 (Homo sapiens) was “inactive” each time. Moreover, the “odorant receptor agonist call” value with OR2Z1 (Homo sapiens), with OR3A1 (Homo sapiens), with OR3A2 (Homo sapiens) and with OR3A3 (Homo sapiens) was “inactive” in each case.

With `OCc1ccco1`, the “odorant receptor agonist call” value in the assay with OR2W1 (Homo sapiens) and in the assay with OR2W1 [1] was “active” in each case. Besides, in the assay with OR2W1 [2], the “odorant receptor agonist call” value is “inactive”.

Take `C=CCc1ccccc1`: in the assay with OR2W1 (Homo sapiens), the “odorant receptor agonist call” value is “inactive”.

For `C=CCc1ccc(OC)cc1`, the “odorant receptor agonist call” value with OR2W1 (Homo sapiens), with OR2W1 [1] and in the assay with OR2W1 [2] was “active” each time.

As for `Cc1ccc(O)c(C)c1`, the “odorant receptor agonist call” value with OR2W1 (Homo sapiens) is “inactive”.

As to `SCc1ccco1`, the “odorant receptor agonist call” value in the assay with OR2W1 (Homo sapiens), in the assay on OR2W1 [1] and in the assay on OR2W1 [2] was “active” throughout.

As to `CCC1CCC(=O)O1` (stereo not drawn), the “odorant receptor agonist call” value with OR2W1 (Homo sapiens) is “inactive”.

These data come from the M2OR odorant receptor database.
